The source of these data is ChEMBL document CHEMBL4152367, “Discovery of a Potent Thiazolidine Free Fatty Acid Receptor 2 Agonist with Favorable Pharmacokinetic Properties” (J Med Chem, 2018).

The source made the active and inactive calls. The rule behind the calls is not given here.

Data set [1] has as its target T1, Free fatty acid receptor 3 (Homo sapiens) (UniProt O14843).
T1 sequence (whole entry): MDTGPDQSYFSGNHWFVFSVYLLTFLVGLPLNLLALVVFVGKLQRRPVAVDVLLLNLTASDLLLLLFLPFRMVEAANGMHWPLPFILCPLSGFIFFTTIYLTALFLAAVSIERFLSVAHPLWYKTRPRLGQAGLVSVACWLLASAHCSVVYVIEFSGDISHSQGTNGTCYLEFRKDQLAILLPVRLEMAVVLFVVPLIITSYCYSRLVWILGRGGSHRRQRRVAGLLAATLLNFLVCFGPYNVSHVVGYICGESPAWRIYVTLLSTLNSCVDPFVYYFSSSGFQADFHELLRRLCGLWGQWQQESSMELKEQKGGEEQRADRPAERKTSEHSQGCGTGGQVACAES
Put plainly: Agonist activity at FFA3R (unknown origin) up to 100 uM. It counts as functional.

In data set [2] the target is Free fatty acid receptor 1 (Homo sapiens) (UniProt O14842). Put plainly: Agonist activity at human FFA1R expressed in HEK293 cells assessed as induction of calcium flux at 10 uM by fluorimetry. It counts as functional, cell-based. A general note: Calcium flux is commonly read through the fluorescence of an indicator in the cells.
Sequence of Free fatty acid receptor 1 (Homo sapiens) (O14842 whole entry): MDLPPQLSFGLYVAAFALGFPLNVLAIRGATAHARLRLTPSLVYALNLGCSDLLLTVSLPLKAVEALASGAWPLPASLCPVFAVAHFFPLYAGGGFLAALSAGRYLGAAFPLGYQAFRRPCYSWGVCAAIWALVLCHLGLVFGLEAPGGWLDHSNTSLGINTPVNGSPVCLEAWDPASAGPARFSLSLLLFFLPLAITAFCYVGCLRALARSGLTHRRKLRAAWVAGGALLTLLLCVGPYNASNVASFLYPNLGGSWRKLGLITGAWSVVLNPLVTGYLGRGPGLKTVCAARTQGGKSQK
The target of data set [3] is T2, Peroxisome proliferator-activated receptor alpha (Homo sapiens) (UniProt Q07869).
T2 sequence (whole entry): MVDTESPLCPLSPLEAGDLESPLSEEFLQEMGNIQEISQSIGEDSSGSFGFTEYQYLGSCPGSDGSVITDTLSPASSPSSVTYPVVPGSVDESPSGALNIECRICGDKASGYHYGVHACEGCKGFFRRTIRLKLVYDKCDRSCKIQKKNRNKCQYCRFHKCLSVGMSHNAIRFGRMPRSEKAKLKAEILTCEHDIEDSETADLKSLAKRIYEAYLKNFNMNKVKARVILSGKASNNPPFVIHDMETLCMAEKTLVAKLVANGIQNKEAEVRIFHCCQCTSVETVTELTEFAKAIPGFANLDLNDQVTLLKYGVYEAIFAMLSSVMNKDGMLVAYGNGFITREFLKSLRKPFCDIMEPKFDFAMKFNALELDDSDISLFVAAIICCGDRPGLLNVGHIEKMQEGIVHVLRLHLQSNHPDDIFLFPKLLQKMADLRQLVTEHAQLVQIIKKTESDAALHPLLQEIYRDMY
Put plainly: Antagonist activity at human PPARalpha expressed in Escherichia coli assessed as inhibition of […]-induced calcium flux at 10 uM by alpha screen assay.

The target in data set [4] is T3, Peroxisome proliferator-activated receptor gamma (Homo sapiens) (UniProt P37231).
T3 sequence (whole entry): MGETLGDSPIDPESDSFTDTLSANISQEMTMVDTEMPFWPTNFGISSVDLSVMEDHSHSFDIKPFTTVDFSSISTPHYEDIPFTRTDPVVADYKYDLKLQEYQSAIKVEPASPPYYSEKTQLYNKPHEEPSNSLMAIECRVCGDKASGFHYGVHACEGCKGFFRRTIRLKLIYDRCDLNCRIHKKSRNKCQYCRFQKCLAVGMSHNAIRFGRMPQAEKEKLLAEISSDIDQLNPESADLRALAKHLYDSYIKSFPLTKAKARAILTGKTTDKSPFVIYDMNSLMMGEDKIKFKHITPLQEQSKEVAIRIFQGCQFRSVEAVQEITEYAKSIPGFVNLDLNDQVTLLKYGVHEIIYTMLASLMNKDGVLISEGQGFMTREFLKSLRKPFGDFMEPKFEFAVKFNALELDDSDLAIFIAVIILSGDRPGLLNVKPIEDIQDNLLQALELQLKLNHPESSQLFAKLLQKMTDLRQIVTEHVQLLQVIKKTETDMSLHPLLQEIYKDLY
Kind of data set: Agonist activity at human PPARgamma expressed in Escherichia coli assessed as induction of calcium flux at 10 uM by fluorimetry.

Data set [5] has as its target T4, Peroxisome proliferator-activated receptor delta (Homo sapiens) (UniProt Q03181).
T4 sequence (whole entry): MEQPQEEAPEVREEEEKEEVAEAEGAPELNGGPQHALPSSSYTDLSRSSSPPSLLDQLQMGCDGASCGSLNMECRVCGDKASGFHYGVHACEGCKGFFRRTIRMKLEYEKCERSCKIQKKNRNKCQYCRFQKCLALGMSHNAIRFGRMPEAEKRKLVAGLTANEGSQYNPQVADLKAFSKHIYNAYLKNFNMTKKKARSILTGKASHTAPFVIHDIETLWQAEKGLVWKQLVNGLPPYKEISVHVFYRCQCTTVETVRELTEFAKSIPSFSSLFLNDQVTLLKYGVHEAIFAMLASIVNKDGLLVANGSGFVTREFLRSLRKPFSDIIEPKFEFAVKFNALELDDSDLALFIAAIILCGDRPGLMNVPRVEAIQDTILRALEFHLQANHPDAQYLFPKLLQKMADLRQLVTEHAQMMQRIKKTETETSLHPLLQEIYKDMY
Kind of data set: Antagonist activity at human PPARdelta expressed in Escherichia coli assessed as inhibition of GW0742-induced calcium flux at 10 uM by fluorimetry.

Data set [6] deals with T5, Oxysterols receptor LXR-alpha (Homo sapiens) (UniProt Q13133).
T5 sequence (whole entry): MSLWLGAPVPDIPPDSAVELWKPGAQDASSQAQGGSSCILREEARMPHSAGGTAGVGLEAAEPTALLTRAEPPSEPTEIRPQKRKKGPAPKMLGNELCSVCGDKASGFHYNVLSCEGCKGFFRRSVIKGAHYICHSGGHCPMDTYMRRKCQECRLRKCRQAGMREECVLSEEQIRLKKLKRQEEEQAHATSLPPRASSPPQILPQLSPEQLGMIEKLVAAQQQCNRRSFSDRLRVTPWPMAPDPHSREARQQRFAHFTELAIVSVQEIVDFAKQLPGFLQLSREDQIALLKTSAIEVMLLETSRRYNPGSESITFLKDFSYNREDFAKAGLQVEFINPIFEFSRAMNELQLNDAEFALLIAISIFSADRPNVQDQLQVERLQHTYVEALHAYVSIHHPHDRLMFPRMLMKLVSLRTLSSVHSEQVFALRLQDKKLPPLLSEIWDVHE
Kind of data set: Agonist activity at human LXRalpha expressed in Escherichia coli assessed as induction of calcium flux at 10 uM by fluorimetry.

Data set [7] in a line: Metabolic stability in mouse liver microsomes assessed as compound remaining at 1 uM after 1 hr by HPLC method. It counts as ADME, microsome. The following applies: read-out: Stability. The gist of the method:
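Mouse liver microsomes 0.5 mg/mL with 1 µM test compound in 0.1 M PBS pH 7.4 plus NADPH. Pre-incubated 5 min at 37 °C before microsome addition, then 1 h at 37 °C with shaking. Quenched with ice-cold MeOH/MeCN 1:1, centrifuged; HPLC analysis relative to the 0 min sample.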
A general note: Liver microsomes are a subcellular fraction often used to study metabolism.

Data set [8] is described as follows: AUC (0 to infinity) in Balb/c mouse at 5 mg/kg, iv by HPLC-MS/MS analysis. As to conditions: in vivo. Format: ADME, organism-based. Set-up: dose 5 mg/kg, time infinity, route intravenous. The gist of the method:
(§1)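 Balb/c mice dosed at 5 mg/kg iv or 10 mg/kg po. Plasma concentrations over time used to derive t1/2, AUC0–∞, Vd and total clearance (iv), and tmax, Cmax, AUC0–∞ and oral bioavailability (po).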

The nature of data set [9]: Total clearance in Balb/c mouse at 5 mg/kg, iv by HPLC-MS/MS analysis. It counts as ADME, organism-based. As to conditions: in vivo. The gist of the method: as §1
A short description of data set [10]: Oral bioavailability in Balb/c mouse at 10 mg/kg by HPLC-MS/MS analysis. It counts as ADME, organism-based. The following applies: in vivo. In outline:
as §1

Regarding `Cc1noc(C)c1-c1ccc(C(=O)N2[C@@H](c3ccccc3Cl)SC[C@H]2C(=O)O)cc1`, the outcome in [1], in [2], in data set [4] and in data set [6] was inactive. The inhibition entry in data set [3] and in data set [5] was “inactive” each time. The remaining at 1 h, 1 µM in [7] is 82%. Also, the AUC(0-inf) – broadly, total exposure, with the tail of the curve extrapolated – in data set [8] was 4100 ng·h/mL. Moreover, the clearance (in general, the volume of plasma or blood freed of the substance per unit of time) in data set [9] was found to be 20.3 mL/min/kg. The bioavailability – broadly, the share of a dose that reaches the circulation, judged against a reference dose that is usually intravenous – in data set [10] worked out at 32%.
